What was measured:
Amaranthus retroflexus [1] = assay: Herbicidal activity against Amaranthus retroflexus assessed as growth inhibition at 37.5 g/ha postemergence treatment measured after 15 days by Greenhouse test; assay type: functional; conditions: post-emergence, 360 h, read-out: GI
Procedure, shortened: (§1)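 Postemergence greenhouse pot test. About 20 seeds per pot, sown 1-3 cm deep in clay soil (pH 6.5, 1.6% organic matter). Plants grown at 15-30 °C and 50% relative humidity. Compounds were made up as 100 g/L emulsifiable concentrates in DMF with Tween-80, then diluted in water. Dicots were sprayed at the 2-leaf stage and monocots at the 1-leaf stage. Controls were untreated and solvent-treated. Injury was scored visually after 15 days, three replicates per treatment.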

Amaranthus retroflexus [2] = assay: Herbicidal activity against Amaranthus retroflexus assessed as growth inhibition at 150 g/ha postemergence treatment measured after 15 days by Greenhouse test; assay type: functional; conditions: post-emergence, 360 h, read-out: GI
Procedure, shortened: (§2)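 Test compounds were made up as 100 g/L emulsifiable concentrates (DMF solvent, Tween-80 emulsifier) and diluted with water. About 20 seeds were sown 1–3 cm deep in clay soil (pH 6.5, 1.6% organic matter) in 9.5 cm pots, kept at 15–30 °C and 50% RH. Postemergence spray was applied to dicots at the 2-leaf stage and monocots at the 1-leaf stage. Controls were untreated and solvent-treated. Injury was scored visually at 15 days, with three replicates.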

Setaria faberi [3] = assay: Herbicidal activity against Setaria faberi (Giant Foxtail) assessed as growth inhibition at 75 g/ha postemergence treatment measured after 15 days by Greenhouse test; assay type: functional; conditions: post-emergence, 360 h, read-out: GI; procedure, shortened: as §1
Eclipta prostrata [4] = assay: Herbicidal activity against Eclipta prostrata assessed as growth inhibition at 37.5 g/ha postemergence treatment measured after 15 days by Greenhouse test; assay type: functional; conditions: post-emergence, 360 h, read-out: GI; procedure, shortened: as §1
Eclipta prostrata [5] = assay: Herbicidal activity against Eclipta prostrata assessed as growth inhibition at 75 g/ha postemergence treatment measured after 15 days by Greenhouse test; assay type: functional; conditions: post-emergence, 360 h, read-out: GI; procedure, shortened: as §1
Setaria faberi [6] = assay: Herbicidal activity against Setaria faberi (Giant Foxtail) assessed as growth inhibition at 150 g/ha postemergence treatment measured after 15 days by Greenhouse test; assay type: functional; conditions: post-emergence, 360 h, read-out: GI; procedure, shortened: as §2
Abutilon theophrasti [7] = assay: Herbicidal activity against Abutilon theophrasti (velvetleaf) assessed as growth inhibition at 150 g/ha postemergence treatment measured after 15 days by Greenhouse test; assay type: functional; conditions: post-emergence, 360 h, read-out: GI; procedure, shortened: as §2
Digitaria sanguinalis [8] = assay: Herbicidal activity against Digitaria sanguinalis (hairy crabgrass) assessed as growth inhibition at 37.5 g/ha postemergence treatment measured after 15 days by Greenhouse test; assay type: functional; conditions: post-emergence, 360 h, read-out: GI; procedure, shortened: as §1
Echinochloa crus-galli [9] = assay: Herbicidal activity against Echinochloa crus-galli (barnyard grass) assessed as growth inhibition at 37.5 g/ha postemergence treatment measured after 15 days by Greenhouse test; assay type: functional; conditions: post-emergence, 360 h, read-out: GI; procedure, shortened: as §1
Abutilon theophrasti [10] = assay: Herbicidal activity against Abutilon theophrasti (velvetleaf) assessed as growth inhibition at 75 g/ha postemergence treatment measured after 15 days by Greenhouse test; assay type: functional; conditions: post-emergence, 360 h, read-out: GI; procedure, shortened: as §1
Setaria faberi [11] = assay: Herbicidal activity against Setaria faberi (Giant Foxtail) assessed as growth inhibition at 37.5 g/ha postemergence treatment measured after 15 days by Greenhouse test; assay type: functional; conditions: post-emergence, 360 h, read-out: GI; procedure, shortened: as §1
Brassica juncea [12] = assay: Herbicidal activity against Brassica juncea assessed as growth inhibition at 150 g/ha postemergence treatment measured after 15 days by Greenhouse test; assay type: functional; conditions: post-emergence, 360 h, read-out: GI; procedure, shortened: as §2
Echinochloa crus-galli [13] = assay: Herbicidal activity against Echinochloa crus-galli (barnyard grass) assessed as growth inhibition at 150 g/ha postemergence treatment measured after 15 days by Greenhouse test; assay type: functional; conditions: post-emergence, 360 h, read-out: GI; procedure, shortened: as §2
[14] = molecular target: T1, Protoporphyrinogen oxidase (Homo sapiens) (UniProt P50336); assay: Inhibition of Homo sapiens (human) recombinant protoporphyrinogen oxidase by fluorescence detection
T1 sequence (whole entry): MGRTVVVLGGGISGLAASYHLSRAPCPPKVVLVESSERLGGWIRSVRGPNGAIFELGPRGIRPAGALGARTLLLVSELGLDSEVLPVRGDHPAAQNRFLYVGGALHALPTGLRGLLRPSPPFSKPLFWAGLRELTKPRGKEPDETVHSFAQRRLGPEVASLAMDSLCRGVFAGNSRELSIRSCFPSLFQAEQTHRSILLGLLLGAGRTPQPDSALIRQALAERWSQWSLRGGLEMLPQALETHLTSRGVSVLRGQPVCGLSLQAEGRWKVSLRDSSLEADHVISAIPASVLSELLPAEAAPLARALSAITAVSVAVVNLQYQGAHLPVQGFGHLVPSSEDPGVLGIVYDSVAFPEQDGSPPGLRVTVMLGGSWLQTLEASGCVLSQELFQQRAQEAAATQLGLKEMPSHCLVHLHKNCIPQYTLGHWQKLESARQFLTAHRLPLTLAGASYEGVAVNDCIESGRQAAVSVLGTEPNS

Abutilon theophrasti [15] = assay: Herbicidal activity against Abutilon theophrasti (velvetleaf) assessed as growth inhibition at 37.5 g/ha postemergence treatment measured after 15 days by Greenhouse test; assay type: functional; conditions: post-emergence, 360 h, read-out: GI; procedure, shortened: as §1
Brassica juncea [16] = assay: Herbicidal activity against Brassica juncea assessed as growth inhibition at 37.5 g/ha postemergence treatment measured after 15 days by Greenhouse test; assay type: functional; conditions: post-emergence, 360 h, read-out: GI; procedure, shortened: as §1
Digitaria sanguinalis [17] = assay: Herbicidal activity against Digitaria sanguinalis (hairy crabgrass) assessed as growth inhibition at 75 g/ha postemergence treatment measured after 15 days by Greenhouse test; assay type: functional; conditions: post-emergence, 360 h, read-out: GI; procedure, shortened: as §1
Amaranthus retroflexus [18] = assay: Herbicidal activity against Amaranthus retroflexus assessed as growth inhibition at 75 g/ha postemergence treatment measured after 15 days by Greenhouse test; assay type: functional; conditions: post-emergence, 360 h, read-out: GI; procedure, shortened: as §1
Digitaria sanguinalis [19] = assay: Herbicidal activity against Digitaria sanguinalis (hairy crabgrass) assessed as growth inhibition at 150 g/ha postemergence treatment measured after 15 days by Greenhouse test; assay type: functional; conditions: post-emergence, 360 h, read-out: GI; procedure, shortened: as §2
Brassica juncea [20] = assay: Herbicidal activity against Brassica juncea assessed as growth inhibition at 75 g/ha postemergence treatment measured after 15 days by Greenhouse test; assay type: functional; conditions: post-emergence, 360 h, read-out: GI; procedure, shortened: as §1
Eclipta prostrata [21] = assay: Herbicidal activity against Eclipta prostrata assessed as growth inhibition at 150 g/ha postemergence treatment measured after 15 days by Greenhouse test; assay type: functional; conditions: post-emergence, 360 h, read-out: GI; procedure, shortened: as §2
Echinochloa crus-galli [22] = assay: Herbicidal activity against Echinochloa crus-galli (barnyard grass) assessed as growth inhibition at 75 g/ha postemergence treatment measured after 15 days by Greenhouse test; assay type: functional; conditions: post-emergence, 360 h, read-out: GI; procedure, shortened: as §1

Cc1nn(-c2cc(NS(C)(=O)=O)c(Cl)cc2Cl)c(=O)n1C(F)F [SULFENTRAZONE]
inhibition of growth at 37.5 g/ha (Amaranthus retroflexus [1]): 80%
inhibition of growth at 150 g/ha (Amaranthus retroflexus [2]): 80%
inhibition of growth at 75 g/ha (Setaria faberi [3]): < 50%
inhibition of growth at 37.5 g/ha (Eclipta prostrata [4]): 80%
inhibition of growth at 75 g/ha (Eclipta prostrata [5]): 80%
inhibition of growth at 150 g/ha (Setaria faberi [6]): < 50%
inhibition of growth at 150 g/ha (Abutilon theophrasti [7]): 80%
inhibition of growth at 37.5 g/ha (Digitaria sanguinalis [8]): 50%
inhibition of growth at 37.5 g/ha (Echinochloa crus-galli [9]): 50%
inhibition of growth at 75 g/ha (Abutilon theophrasti [10]): 80%
inhibition of growth at 37.5 g/ha (Setaria faberi [11]): < 50%
inhibition of growth at 150 g/ha (Brassica juncea [12]): 80%
inhibition of growth at 150 g/ha (Echinochloa crus-galli [13]): 60%
Ki [14]: 720 nM
inhibition of growth at 37.5 g/ha (Abutilon theophrasti [15]): 80%
inhibition of growth at 37.5 g/ha (Brassica juncea [16]): 60%
inhibition of growth at 75 g/ha (Digitaria sanguinalis [17]): 50%
inhibition of growth at 75 g/ha (Amaranthus retroflexus [18]): 80%
inhibition of growth at 150 g/ha (Digitaria sanguinalis [19]): 60%
inhibition of growth at 75 g/ha (Brassica juncea [20]): 80%
inhibition of growth at 150 g/ha (Eclipta prostrata [21]): 80%
inhibition of growth at 75 g/ha (Echinochloa crus-galli [22]): 50%

From ChEMBL document CHEMBL3045880, “Design and syntheses of novel N-(benzothiazol-5-yl)-4,5,6,7-tetrahydro-1H-isoindole-1,3(2H)-dione and N-(benzothiazol-5-yl)isoindoline-1,3-dione as potent protoporphyrinogen oxidase inhibitors” (J Agric Food Chem, 2011)
